Source: PubChem BioAssay
Only some compounds are listed: those with a hit (about 4.2% of all), similar ones and a draw of the others.
Hep lipid drop = inhibitors of hepatocyte lipid droplet formation, primary screen, imaging, high-throughput imaging, BODIPY stain | AID 1656, 2009 | AML12 mouse hepatocytes, oleate lipid droplets | 0.4% of 240,000 active | inhibition, % at 6.5 µM;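 active = lipid droplet intensity inhibited by at least 50%, with more than 500 cells counted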
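Assay system: AML12 mouse liver cells | Compound dosing: One dose, 6.5 µM compound | Read-out basis: Droplet intensity reduction, % inhibition | Measured by: Fluorescence imaging, 20x objective, two fields per well | Schedule: Overnight treatment with compound plus oleate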
UPR CHOP act = activators of apoptotic CHOP UPR arm, primary screen, cell-based, CHO-CHOP luciferase reporter, luminescence, uHTS; UPR activation; percent of tunicamycin response over DMSO baseline; 0.34% of 330,000 active; activation, % at 10 µM;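 active = at 10 µM dose, activation of 40% or more, normalized to positive control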;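 also: 100% = tunicamycin at 10 µg/mL and 0% = DMSO alone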
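Test system: CHO CHOP reporter cells. Input: 500 CHO-CHOP cells per well. Medium: F12 with 10% FBS. Technique: luciferase luminescence. Measure: percent activation relative to tunicamycin control. Dosing: 10 µM compound, 0.5% DMSO. Timing: 16-18 h cell attachment, then 6 h compound exposure, 37 °C.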
CHOP inh = inhibitors of CHOP promoter induction, primary screen, cell-based, unfolded protein response, luciferase reporter; CHO-K1 CHOP-promoter luciferase, tunicamycin-induced, 15-18 h; inhibition, % at 10 µM; 3.8% of 220,000 active;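 active = compounds that reduced the stress-induced luciferase reporter signal by more than about 70% of percent inhibition, limit read from the data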;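 also: 0% = tunicamycin plus vehicle and 100% = wells without tunicamycin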
ANO1 block = TMEM16A chloride channel inhibitors, primary screen, cell-based, HTS | Anoctamin-1 (Mus musculus), Q8BHY3 | HEK293 TMEM16A/YFP iodide influx fluorescence, ionomycin | normalized B-score (activity score, 25-100; higher = stronger inhibition) at 10 µM | 1.2% of 310,000 active | AID 588511, 2011;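 active = ratio plate-corrected score three or more library SD toward inhibition, starting fluorescence score within five deviations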;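 also: score derived from kinetic fluorescence span divided by baseline fluorescence per well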
UPR XBP1 act = activators of adaptive XBP1 UPR arm, primary screen, cell-based, CHO-XBP1 luciferase reporter, luminescence, uHTS; IRE1-XBP1 UPR activation; percent of tunicamycin response, DMSO as zero; activation, % at 20 µM; 0.33% of 330,000 active; AID 463104, 2010;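 active = versus positive control, 20 µM dose yields 30% or more activation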;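 also: 100% = tunicamycin at 10 µg/mL and 0% = DMSO only wells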
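Material: IRE1-XBP1 luciferase reporter CHO line / Quantity: one thousand reporter cells per well / Buffer or medium: F12 with 10% serum / Compound: 20 µM single concentration, DMSO 1% / Times: 6 h treatment, 37 °C / Detection: Steady-Glo luciferase glow luminescence, 10 min after reagent addition / Benchmarks: tunicamycin high, DMSO low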
ANO1 activ = TMEM16A chloride channel activators or potentiators, primary screen, cell-based, HTS. Anoctamin-1 (Mus musculus), Q8BHY3. B-score at 10 µM. HEK293 TMEM16A/YFP-H148Q/I152L, iodide quench fluorescence; active compounds read low. 0.3% of 340,000 active. AID 623877, 2012;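 active = fluorescence-ratio B-score plate-corrected deviation score at least 3 library SD below zero, with starting fluorescence score within 5 deviations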;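 also: channel opened by trigger with iodide after compound preincubation; score built on the fluorescence ratio of max minus min over baseline; more negative score means more quench and so TMEM16A activation or potentiation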
CHOP inh conf = retest of CHOP induction inhibitors, confirmation, cell-based | inhibition, % at 10 µM | 45% of 2,100 active | CHO-CHOP promoter luciferase reporter, tunicamycin-induced, luminescence | shares compounds with CHOP inh;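 active = mean of three repeat readings of reporter signal inhibition above a set limit, cut at about 70% in these data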;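 also: 0% = tunicamycin plus vehicle and 100% = wells lacking tunicamycin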
* = called active by the depositor; i = inactive; nt = not tested or not shown.

SMILES | Hep lipid drop | UPR CHOP act | CHOP inh | ANO1 block | UPR XBP1 act | ANO1 activ | CHOP inh conf
O=C(NC1CCCCC1)N(Cc1ccccc1)Cc1ccco1 | -10 | -2 | 29 | i | -3 | i | nt
Cc1ccc2oc(/N=C(\N)NC(=O)C3CC3)nc2c1 | -9 | 0 | -7 | i | -6 | i | nt
CCc1ccccc1NC(=O)CSc1nc2ccccc2nc1N1CCOCC1 | -1 | -1 | nt | i | -3 | i | nt
Cc1ccc(C2(C)NC(=O)N(CC(=O)Nc3c(C)n(C)n(-c4ccccc4)c3=O)C2=O)cc1 (stereo not given) | 1 | 2 | -2 | i | 0 | i | nt
Cc1ccc(-c2n[nH]c(=S)n2/N=C/c2c(C)nn(-c3ccccc3)c2C)cc1 | 12 | 1 | 109* | i | 5 | i | 37
O=C(CN1c2ccccc2Sc2ccccc21)NNC(=O)Nc1ccc(Cl)cc1 | -1 | 2 | 100* | i | 0 | i | 27
COC(=O)[C@@]1(Cc2ccccc2)[C@H]2C(=O)N(Cc3ccccc3)C(=O)[C@H]2[C@H]2CN=C(SC)N21 | nt | 3 | nt | nt | -2 | nt | nt
CCOc1cc(C(=O)CSc2nnc(CNc3ccc(Cl)cc3)o2)ccc1NC(=O)CC | nt | 0 | 105* | i | 18 | nt | 112*
N#Cc1cccc(C(=O)OCC(=O)NCc2ccco2)c1 | 1 | 0 | nt | i | -2 | i | nt
Nc1cc(Cl)ccc1Oc1ccc(Cl)cc1 | nt | 1 | 96* | i | 1 | i | 134*
O=C(c1cccc(Br)c1)N1CCN(S(=O)(=O)N2CCCCC2)CC1 | 4 | -1 | nt | i | -4 | i | nt
C=C1C(=O)O[C@@H]2[C@H]1[C@@H](OC(=O)/C(C)=C/C)C/C(C)=C\C(=O)/C=C(\C)[C@@H]2O | -2 | 14 | 107* | i | -7 | i | 69
C=CCC(C)(NCc1ccccc1)c1ccccc1 (stereo not given) | -1 | 1 | 65 | i | 0 | i | nt
CCc1ccc(Nc2cc(=O)n(C3CCCCC3)c(=O)[nH]2)cc1 | -2 | 0 | 105* | i | 2 | i | 49
COc1ccc(C(CNC(=O)C(C)Sc2ccccc2)N2CCOCC2)cc1 (stereo not given) | nt | nt | nt | nt | nt | i | nt
CC1(C)Cc2ccccc2-c2nc(NCCCO)[nH]c(=O)c21 | 2 | 1 | 12 | i | 1 | i | nt
COc1ccc(/C(=N/O)C(C)(C)NO)cc1 | 15 | 3 | 99* | i | -4 | i | -4
CC(/C=N/n1c(COc2ccccc2)n[nH]c1=S)=C\c1ccccc1 | nt | 1 | 111* | i | -1 | i | -8
O=C1C=C(c2ccccc2)C(=O)N1Nc1ccccc1 | 10 | -9 | 107* | i | -10 | i | -6
O=C(C(Cl)c1ccccc1)N1CCOCC1 (stereo not given) | -4 | 1 | nt | i | -5 | i | nt
COc1ccccc1NC(=O)C1=C(C)Nc2nnnn2C1c1ccccc1OC (stereo not given) | 1 | 0 | 11 | i | -5 | i | nt
O=[N+]([O-])c1cc2oc3c(c2c(C=NCc2ccccc2)c1O)CCCC3 | 14 | 1 | 99* | i | -1 | i | 8
CN(CC(=O)Nc1ccc(Cl)cc1)C(=O)Cc1c(F)cccc1Cl | -6 | 1 | nt | i | 0 | i | nt
CCOC(=O)c1oc2ccc(S(=O)(=O)n3nc(-c4ccc(C)cc4)cc3N)cc2c1C | nt | 1 | 97* | i | -4 | i | 56
O=C(NCc1ccccc1Cl)c1ccc(S(=O)(=O)Nc2cccc(C(F)(F)F)c2)cc1 | -11 | 0 | 98* | 100* | -5 | i | 110*
